IC50, survival and ED90 data for four compounds are collected here from ChEMBL document CHEMBL3580633, “Benzoxaborole antimalarial agents. Part 4. Discovery of potent 6-(2-(alkoxycarbonyl)pyrazinyl-5-oxy)-1,3-dihydro-1-hydroxy-2,1-benzoxaboroles” (J Med Chem, 2015).

Molecules are shown by their SMILES. pIC50: −log10 of the molar value.

The subject of one test is Jurkat. In words: Cytotoxicity against human Jurkat cells incubated for 72 hrs by MTT assay. In kind it is cell-based. A general note: Tetrazolium assays rely on reduction of a dye to a coloured formazan, in cell work by metabolically active cells.
The test system of test [1] is Plasmodium berghei. Description: Antiplasmodial activity against Plasmodium berghei infected in Swiss Webster mouse assessed as mouse survival at 1 mg/kg, po dosed once daily for 4 consecutive days beginning 1 hr after initial infection and measured on day 4 post infection by Giemsa staining method. In kind it is functional. The gist of the method: (§1)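 Female Swiss Webster mice (about 20 g) infected ip with 6 × 10^6 P. berghei-infected erythrocytes. Oral gavage once daily for 4 days, starting 1 h after infection. Vehicle PEG300/propylene glycol/water (55/25/20 by weight). Giemsa-smear parasitemia counted daily from day 4. Mice euthanised above 50% parasitemia. Survival followed to day 21, 5 mice per dose, chloroquine 30 mg/kg as reference.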

In test [2] the test system is Plasmodium berghei. In words: Antiplasmodial activity against Plasmodium berghei infected in Swiss Webster mouse assessed as mouse survival at 1 mg/kg, po dosed once daily for 4 consecutive days beginning 1 hr after initial infection and measured on day 6 post infection by Giemsa staining method. Type of test: functional. The gist of the method:
as §1

Test [3] concerns Plasmodium berghei. Description: Antiplasmodial activity against Plasmodium berghei infected in Swiss Webster mouse assessed as mouse survival at 100 mg/kg, po dosed once daily for 4 consecutive days beginning 1 hr after initial infection and measured on day 8 post infection by Giemsa staining method. Type of test: functional. The gist of the method:
as §1

Test [4] concerns Plasmodium falciparum. In words: Antimalarial activity against chloroquine-resistant Plasmodium falciparum W2 cultured in human erythrocytes assessed as inhibition of parasite growth incubated for 48 hrs by YOYO-1 staining based flow cytometry. In kind it is functional, organism-based. The following applies: W2, 48 h. A general note: A flow cytometer gives signals particle by particle.

The subject of test [5] is Plasmodium berghei. Description: Antiplasmodial activity against Plasmodium berghei infected in Swiss Webster mouse assessed as mouse survival at 33 mg/kg, po dosed once daily for 4 consecutive days beginning 1 hr after initial infection and measured on day 8 post infection by Giemsa staining method. Type of test: functional. In a few lines:
(§2)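 Female Swiss Webster mice (about 20 g) were infected ip with 6 × 10^6 P. berghei-infected erythrocytes from a donor mouse. They were dosed by oral gavage once daily for 4 days, starting 1 h post-infection, in PEG 300/propylene glycol/water (55/25/20 by weight). Parasitemia was read daily on Giemsa smears from day 4, and mice were euthanized above 50% parasitemia. Percent survival was tracked to 21 days.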

Test [6] has as its system Plasmodium berghei. In words: Antiplasmodial activity against Plasmodium berghei infected in Swiss Webster mouse assessed as mouse survival at 11 mg/kg, po dosed once daily for 4 consecutive days beginning 1 hr after initial infection and measured on day 10 post infection by Giemsa staining method. Type of test: functional. In a few lines:
as §1

The test system of test [7] is Plasmodium berghei. In words: Antiplasmodial activity against Plasmodium berghei infected in Swiss Webster mouse assessed as mouse survival at 100 mg/kg, po dosed once daily for 4 consecutive days beginning 1 hr after initial infection and measured on day 10 post infection by Giemsa staining method. In kind it is functional. The gist of the method: as §1
In test [8] the test system is Plasmodium berghei. In words: Antiplasmodial activity against Plasmodium berghei infected in Swiss Webster mouse assessed as mouse survival at 33 mg/kg, po dosed once daily for 4 consecutive days beginning 1 hr after initial infection and measured on day 4 post infection by Giemsa staining method. Type of test: functional. The gist of the method: as §2
The test system of test [9] is Plasmodium berghei. In words: Antiplasmodial activity against Plasmodium berghei infected in Swiss Webster mouse assessed as mouse survival at 33 mg/kg, po dosed once daily for 4 consecutive days beginning 1 hr after initial infection and measured on day 5 post infection by Giemsa staining method. Type of test: functional. The gist of the method:
as §2

In test [10] the test system is Plasmodium berghei. In words: Antiplasmodial activity against Plasmodium berghei infected in Swiss Webster mouse assessed as mouse survival at 1 mg/kg, po dosed once daily for 4 consecutive days beginning 1 hr after initial infection and measured on day 9 post infection by Giemsa staining method. Type of test: functional. In a few lines: as §1
For test [11], the system named is Plasmodium berghei. In words: Antiplasmodial activity against Plasmodium berghei infected in Swiss Webster mouse assessed as […] dosed orally once daily for 4 consecutive days beginning 1 hr after initial infection and measured on day 4 after onset of treatment by Giemsa staining method. The note with it: po. In kind it is functional. The gist of the method:
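In the P. berghei model, female Swiss Webster mice were infected ip with 6 × 10^6 infected erythrocytes. They were gavaged once daily for 4 days from 1 h post-infection, in PEG 300/propylene glycol/water (55/25/20 by weight), with 5 mice per dose. Parasitemia was counted on Giemsa smears. ED90 is the dose reducing parasitemia 90% versus vehicle controls 4 days after therapy began, fitted by nonlinear regression.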

In test [12] the test system is Plasmodium berghei. In words: Antiplasmodial activity against Plasmodium berghei infected in Swiss Webster mouse assessed as mouse survival at 33 mg/kg, po dosed once daily for 4 consecutive days beginning 1 hr after initial infection and measured on day 10 post infection by Giemsa staining method. In kind it is functional. The gist of the method: as §2
Test [13] has as its system Plasmodium berghei. In words: Antiplasmodial activity against Plasmodium berghei infected in Swiss Webster mouse assessed as mouse survival at 1 mg/kg, po dosed once daily for 4 consecutive days beginning 1 hr after initial infection and measured on day 8 post infection by Giemsa staining method. Type of test: functional. The gist of the method: as §1
Test [14] relates to Plasmodium berghei. Description: Antiplasmodial activity against Plasmodium berghei infected in Swiss Webster mouse assessed as mouse survival at 3 mg/kg, po dosed once daily for 4 consecutive days beginning 1 hr after initial infection and measured on day 9 post infection by Giemsa staining method. In kind it is functional. In a few lines:
as §1

The subject of test [15] is Plasmodium berghei. In words: Antiplasmodial activity against Plasmodium berghei infected in Swiss Webster mouse assessed as mouse survival at 100 mg/kg, po dosed once daily for 4 consecutive days beginning 1 hr after initial infection and measured on day 6 post infection by Giemsa staining method. In kind it is functional. In a few lines:
as §1

The subject of test [16] is Plasmodium berghei. In words: Antiplasmodial activity against Plasmodium berghei infected in Swiss Webster mouse assessed as mouse survival at 1 mg/kg, po dosed once daily for 4 consecutive days beginning 1 hr after initial infection and measured on day 7 post infection by Giemsa staining method. Type of test: functional. The gist of the method: as §1
Test [17] concerns Plasmodium berghei. Description: Antiplasmodial activity against Plasmodium berghei infected in Swiss Webster mouse assessed as mouse survival at 3 mg/kg, po dosed once daily for 4 consecutive days beginning 1 hr after initial infection and measured on day 8 post infection by Giemsa staining method. In kind it is functional. The gist of the method:
as §1

Test [18] has as its system Plasmodium berghei. Description: Antiplasmodial activity against Plasmodium berghei infected in Swiss Webster mouse assessed as mouse survival at 11 mg/kg, po dosed once daily for 4 consecutive days beginning 1 hr after initial infection and measured on day 5 post infection by Giemsa staining method. In kind it is functional. The gist of the method: as §1
Test [19] concerns Plasmodium berghei. Description: Antiplasmodial activity against Plasmodium berghei infected in Swiss Webster mouse assessed as mouse survival at 11 mg/kg, po dosed once daily for 4 consecutive days beginning 1 hr after initial infection and measured on day 6 post infection by Giemsa staining method. Type of test: functional. In a few lines:
as §1

The test system of test [20] is Plasmodium berghei. In words: Antiplasmodial activity against Plasmodium berghei infected in Swiss Webster mouse assessed as mouse survival at 100 mg/kg, po dosed once daily for 4 consecutive days beginning 1 hr after initial infection and measured on day 7 post infection by Giemsa staining method. Type of test: functional. In a few lines:
as §1

For test [21], the system named is Plasmodium berghei. In words: Antiplasmodial activity against Plasmodium berghei infected in Swiss Webster mouse assessed as mouse survival at 11 mg/kg, po dosed once daily for 4 consecutive days beginning 1 hr after initial infection and measured on day 9 post infection by Giemsa staining method. In kind it is functional. In a few lines: as §1
Test [22] relates to Plasmodium berghei. In words: Antiplasmodial activity against Plasmodium berghei infected in Swiss Webster mouse assessed as mouse survival at 11 mg/kg, po dosed once daily for 4 consecutive days beginning 1 hr after initial infection and measured on day 8 post infection by Giemsa staining method. In kind it is functional. In a few lines: as §1
For test [23], the system named is Plasmodium falciparum. In words: Antimalarial activity against chloroquine-sensitive Plasmodium falciparum 3D7 cultured in human erythrocytes incubated for 48 hrs by [3H]-hypoxanthine incorporation assay. In kind it is functional, organism-based. In a few lines: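 3D7 parasites in human erythrocytes, RPMI-1640 with 0.5% Albumax II, […], 37 °C, 5% O2/5% CO2. Asynchronous cultures (0.5% parasitemia, 2% hematocrit) given 3-fold serial dilutions for 24 h. [3H]hypoxanthine then added for a further 24 h, and incorporation counted by scintillation. Normalised to drug-free infected cells. IC50 from at least three independent experiments.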

As usually defined, the pIC50 is the IC50 on a negative log10 scale, so that one unit is a factor of ten. Take `O=C(O)c1cnc(Oc2ccc3c(c2)B(O)OC3)cn1`: the pIC50 in the test with Jurkat is under 4.00; with Plasmodium falciparum [4], 6.82. The survival at 1 mg/kg was 100% in the test on Plasmodium berghei [1]; 100% with Plasmodium berghei [2]; 0% in the test on Plasmodium berghei [10]; 40% in the test with Plasmodium berghei [13]; 80% in the test on Plasmodium berghei [16]. Also, the survival at 100 mg/kg in the test with Plasmodium berghei [3] came out at 100%; in the test with Plasmodium berghei [7], 60%; in the test with Plasmodium berghei [15], 100%; in the test with Plasmodium berghei [20], 100%. Besides, the survival at 33 mg/kg came to 80% with Plasmodium berghei [5], 100% with Plasmodium berghei [8], 100% in the test on Plasmodium berghei [9] and 40% with Plasmodium berghei [12]. Further, the survival at 11 mg/kg is 20% in the test on Plasmodium berghei [6]; 100% in the test with Plasmodium berghei [18]; 100% with Plasmodium berghei [19]; 20% with Plasmodium berghei [21]; 60% in the test with Plasmodium berghei [22]. Further, in the test with Plasmodium berghei [11], the ED90 worked out at 30.3 mg/kg. The results for the survival at 3 mg/kg in the test with Plasmodium berghei [14] and with Plasmodium berghei [17] were 0% and 20%, respectively.
Take `O=C(O)c1ccc(Oc2ccc3c(c2)B(O)OC3)cn1`: the figures for the pIC50 in the test with Plasmodium falciparum [23] and in the test with Plasmodium falciparum [4] were 6.27 and 6.77, respectively. The survival at 1 mg/kg was found to be 100% in the test with Plasmodium berghei [1], 100% in the test with Plasmodium berghei [2], 0% in the test on Plasmodium berghei [13] and 60% with Plasmodium berghei [16]. Moreover, the survival at 100 mg/kg with Plasmodium berghei [3] amounted to 80%; in the test with Plasmodium berghei [15], 100%; in the test on Plasmodium berghei [20] it was 100%. For the same compound, the survival at 33 mg/kg turned out to be 60% in the test on Plasmodium berghei [5], 100% with Plasmodium berghei [8] and 100% in the test with Plasmodium berghei [9]. Moreover, the ED90 in the test on Plasmodium berghei [11] was determined as 21.1 mg/kg. Moreover, the survival at 3 mg/kg with Plasmodium berghei [14] turned out to be 0%; with Plasmodium berghei [17] it was 20%. For the same compound, the survival at 11 mg/kg in the test on Plasmodium berghei [18] stood at 100%; with Plasmodium berghei [19], 100%; in the test on Plasmodium berghei [21], 0%; in the test on Plasmodium berghei [22], 40%.
For the compound `COC(=O)c1cnc(Oc2ccc3c(c2)B(O)OC3)cn1`, the pIC50 is 8.72 in the test with Plasmodium falciparum [23], 5.12 with Jurkat and 8.85 in the test with Plasmodium falciparum [4]. For the same compound, the survival at 1 mg/kg came out at 100% in the test on Plasmodium berghei [1]; 100% with Plasmodium berghei [2]; 0% with Plasmodium berghei [10]; 40% in the test on Plasmodium berghei [13]; 100% in the test with Plasmodium berghei [16]. Also, the survival at 100 mg/kg in the test on Plasmodium berghei [3], in the test on Plasmodium berghei [7], with Plasmodium berghei [15] and in the test on Plasmodium berghei [20] was 100% in each case. The survival at 33 mg/kg in the test on Plasmodium berghei [5], with Plasmodium berghei [8], in the test on Plasmodium berghei [9] and in the test on Plasmodium berghei [12] was 100% throughout. The survival at 11 mg/kg turned out to be 80% in the test on Plasmodium berghei [6]; 100% in the test on Plasmodium berghei [18]; 100% with Plasmodium berghei [19]; 80% in the test on Plasmodium berghei [21]; 100% in the test on Plasmodium berghei [22]. Moreover, the ED90 in the test with Plasmodium berghei [11] was found to be 7 mg/kg. Besides, the survival at 3 mg/kg in the test with Plasmodium berghei [14] is 40%; with Plasmodium berghei [17] it was 80%.
As to `NC(=O)c1cnc(Oc2ccc3c(c2)B(O)OC3)cn1`, the pIC50 in the test on Plasmodium falciparum [23] is 6.46; with Jurkat it was 4.32; in the test on Plasmodium falciparum [4], 6.68. For the same compound, the survival at 1 mg/kg in the test on Plasmodium berghei [1] was 100%; in the test on Plasmodium berghei [2] it was 100%; in the test with Plasmodium berghei [10], 0%; in the test with Plasmodium berghei [13], 40%; in the test on Plasmodium berghei [16], 60%. For the same compound, the survival at 100 mg/kg with Plasmodium berghei [3] was 100%; with Plasmodium berghei [7], 0%; in the test with Plasmodium berghei [15] it was 100%; with Plasmodium berghei [20], 100%. Moreover, the survival at 33 mg/kg in the test with Plasmodium berghei [5] worked out at 100%; in the test on Plasmodium berghei [8], 100%; with Plasmodium berghei [9], 100%; in the test with Plasmodium berghei [12], 0%. In addition, the survival at 11 mg/kg in the test on Plasmodium berghei [6] was determined as 0%; with Plasmodium berghei [18] it was 100%; in the test with Plasmodium berghei [19], 100%; with Plasmodium berghei [21] it was 60%; in the test on Plasmodium berghei [22] it was 100%. Further, the ED90 with Plasmodium berghei [11] amounted to 38.7 mg/kg. In addition, the survival at 3 mg/kg in the test with Plasmodium berghei [14] is 0%; with Plasmodium berghei [17], 60%.
